Experimental data gathered from unrelated publications.
Each line is one published result; the experiments were not run side by side.
Target: Citron Rho-interacting kinase (CIT, Homo sapiens, UniProt O14578)

Compound	observed	action	method	concentration	quantity	value
CN1CCN(C(=O)c2ccc(NC(=O)Nc3ccc(N(C)c4ccnc(Nc5ccc(CS(C)(=O)=O)cc5)n4)cc3)cc2)CC1	binding		competition with immobilised ligand	1 µM	remaining binding	79%
C1=C/COCc2cc(ccc2OCCN2CCCC2)Nc2nccc(n2)-c2cccc(c2)COC/1	cell-free assay			0.1 µM	remaining signal	72%
COc1ccc2oc(-c3ccc4nc(N)oc4c3)c/c(=N\c3ccccc3NC(=O)CCN)c2c1	binding			1 µM	remaining binding	92%
CCCCC(=O)Nc1ccc(-c2ccc3ncn(CCC)c(=O)c3c2)cn1	binding		competition with immobilised ligand	0.5 µM	remaining binding	83%
CO[C@@H]1[C@H](N(C)C(=O)c2ccccc2)C[C@H]2O[C@]1(C)n1c3ccccc3c3c4c(c5c6ccccc6n2c5c31)C(=O)NC4	enzyme activity	inhibitor		1 µM	inhibition	0%
Cc1ccc(NC(=O)c2ccnc(C(F)(F)F)c2)cc1-c1cc(OCCO)nc(N2CCOCC2)c1	binding		competition with immobilised ligand	1 µM	remaining binding	96%
CC#CC(=O)N1CCC[C@H]1c1nc(-c2ccc(C(=O)Nc3ccccn3)cc2)c2c(N)nccn12	enzyme activity	inhibitor		1 µM	inhibition	1%
CC(C)S(=O)(=O)c1ccc2nccc(Nc3ccc4sc(C5CCCC5)nc4c3)c2c1	enzyme activity	inhibitor		1 µM	activity vs control	113%
